Laboratory results: ChEMBL document CHEMBL1155146, “Diphenyl furans and aza analogs: effects of structural modification on in vitro activity, DNA binding, and accumulation and distribution in trypanosomes” (Antimicrob Agents Chemother, 2007)

Assays:
[1] = test system: Trypanosoma brucei brucei; test: Antitrypanosomal activity against Trypanosoma brucei brucei S427 after 72 hrs; format: functional, organism-based; details: S427, 72 h
[2] = test system: Trypanosoma brucei rhodesiense; test: Antitrypanosomal activity against Trypanosoma brucei rhodesiense STIB900 after 72 hrs; format: functional, organism-based; details: STIB900, 72 h
[3] = Binding affinity to poly(dA).poly(dT) assessed as increase in melting temperature
How it was run: (§1)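 UV thermal melting in MES buffer (0.01 M MES, 0.1 M NaCl, 0.001 M EDTA, pH 6.2), heated at 0.5°C/min. Oligomer duplex at 1 x 10^-6 M duplex with 1:1 compound:duplex. Poly(dA)·poly(dT) at 5 x 10^-5 M base pairs with 0.6 compound:bp. Tm taken from the first-derivative maximum of absorbance vs temperature. ΔTm = Tm(complex) − Tm(DNA).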

[4] = Binding affinity at d(CGCGAATTCGCG) synthetic oligomer duplex assessed as increase in melting temperature; how it was run: as §1
[5] = test system: Trypanosoma brucei brucei; test: Drug level in Trypanosoma brucei brucei S427 at 7.5 uM after 8 hrs; format: ADME, organism-based
How it was run: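 About 10^6 trypanosomes incubated with 7.5 µM diamidine for 1 to 8 h. Intracellular concentration measured by HPLC (fluorescence detection at excitation/emission maxima, formate buffer/acetonitrile gradient, reversed-phase column) or LC/MS. Reported as mean ± standard error.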

[6] = test system: Trypanosoma brucei brucei; test: Drug level in Trypanosoma brucei brucei S427 at 7.5 uM after 24 hrs; format: ADME, organism-based

| SMILES | IC50 [1] [nM] | IC50 [2] [nM] | ΔTm [3] [°C] | ΔTm [4] [°C] | Drug uptake [5] [mM] | Drug uptake [6] [mM] |
| --- | --- | --- | --- | --- | --- | --- |
| N=C(N)c1ccc(-c2ccc(-c3ccc(C(=N)N)cn3)o2)nc1 | 13 | 19 | 16 | 8.4 |  |  |
| c1cc(-c2ccc(-c3ccc(C4=NCCN4)cc3)o2)ccc1C1=NCCN1 | 251 | 245 | 19.3 | 11 |  |  |
| N=C(N)c1ccc(-c2ccc(-c3ccc(C(=N)N)cc3)o2)cc1 [FURAMIDINE] | 7 |  | 26.2 | 8.9 | 4.5 | 12 |
| N=C(N)c1ccc(-c2ccc(-c3ccc(C(=N)N)cc3O)o2)nc1 | 32 | 32 | 16.4 | 10.4 |  |  |
| N=C(N)c1ccc(-c2ccc(-c3ccc(C(=N)N)cn3)o2)cc1 | 3.4 |  | 20 | 11.2 | 1 | 3 |
| Cc1cc(C(=N)N)ccc1-c1ccc(-c2ccc(C(=N)N)cn2)o1 | 10 | 9.7 | 16.7 | 10.6 |  |  |
| N=C(N)c1ccc(-c2coc(-c3ccc(C(=N)N)cc3)c2)cc1 | 2.1 | 1.7 | 17.1 | 10.4 | 30 |  |
| N=C(NC1CCCCC1)c1ccc(-c2ccc(-c3ccc(C(=N)NC4CCCCC4)cc3)o2)cc1 | 121 | 68 | 27 | 16.8 | 30 |  |
| N=C(N)c1ccc(-c2ccc(-c3ccc(C(=N)N)nc3)o2)cc1 | 3.3 | 2.1 | 23.3 | 10.4 | 9.3 |  |
| c1cc(-c2ccc(-c3ccc(C4=NCCCN4)cc3)o2)ccc1C1=NCCCN1 | 260 | 33 | 27 | 15.1 |  |  |
| N=C(N)c1ccc(-c2ccc(-c3ccc(C(=N)N)cc3F)o2)c(F)c1 | 14.8 | 8 | 15.2 | 8.2 |  |  |
| N=C(N)c1ccc(Cc2ccc(-c3ccc(C(=N)N)cn3)o2)cc1 | 314 | 147 | 3.1 | 0.4 |  |  |
| N=C(NC1CCCC1)c1ccc(-c2ccc(-c3ccc(C(=N)NC4CCCC4)cc3)o2)cc1 | 100 | 60 | 27 | 16 | 30 |  |
